Results published in ChEMBL document CHEMBL5584259, “NMR-Guided Isolation of Anti-inflammatory Carabranolides from the Fruits of Carpesium abrotanoides L” (J Nat Prod, 2024).

Columns and labels:
[1] = tested on: RAW264.7; test: Antiinflammatory activity in mouse RAW264.7 cells assessed as inhibition of LPS-induced NO production incubated for 24 hrs by Griess reagent based assay; assay type: functional, cell-based; conditions: for IC50: RAW264.7, 24 h
How it was run: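 RAW264.7 (ATCC) grown in DMEM + 10% FBS, 37 °C, 5% CO2. Cells at 1 × 10^5/well treated with compound or dexamethasone at 1.25, 2.5, 5, 10, 20 μM in triplicate, then stimulated with LPS 100 ng/mL for 24 h. Supernatant nitrite measured with Griess reagent, absorbance 550 nm; IC50 from concentration series.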

[2] = tested on: RAW264.7; test: Cytotoxicity against mouse RAW264.7 cells assessed as reduction in cell viability up to 20 uM incubated for 24 hrs by MTT assay; assay type: toxicity, cell-based; conditions: raw264.7, 24 h
How it was run: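 Viability read by MTT in parallel with the NO assay: RAW264.7 at 1 × 10^5/well, compound at 1.25–20 μM in triplicate, LPS 100 ng/mL for 24 h.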

[3] = tested on: RAW264.7; test: Antiinflammatory activity in mouse RAW264.7 cells assessed as inhibition of LPS-induced iNOS protein expression incubated for 24 hrs by Western blot analysis; assay type: functional, cell-based; conditions: dose 5-20 µM
How it was run: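 Cells seeded at 5 × 10^5/well, exposed to compound at 10, 20, 40 μM or dexamethasone 5 μM, then LPS 0.5 μg/mL for 24 h. RIPA lysates run on 8% SDS-PAGE, transferred to PVDF. Probed overnight at 4 °C for iNOS with GAPDH as loading control, then secondary antibody 1 h at room temperature.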

IC50 [1]	Compound	Activity [2]	inhibition [1]	inhibition [3]
9.87 µM	C=C1C(=O)O[C@@H]2C[C@]3(C)[C@@H](CC[C@@H](C)OC(=O)CCCCCCCCC(O)CCCCCCO)[C@@H]3C[C@H]12 (stereo not given in full)	Non-Toxic		
5.82 µM	C=C1C(=O)O[C@@H]2C[C@]3(C)[C@@H](CC[C@@H](C)OC(=O)Cc4ccc(O)cc4C)[C@@H]3C[C@H]12	Non-Toxic	Dose-Dependent Effect	Dose-Dependent Effect
> 20 µM	C=C1C(=O)O[C@@H]2C[C@]3(C)C(CC[C@@H](C)OC(=O)C[C@@H](O)CCCCCCCCCCCCCC)[C@@H]3C[C@H]12 (stereo not given in full)	Non-Toxic		
8.52 µM	C[C@@H]1C[C@H]2[C@@H]3CCC4=CC(=O)C=C[C@]4(C)[C@@]3(F)[C@@H](O)C[C@]2(C)[C@@]1(O)C(=O)CO [DEXAMETHASONE]			
9.15 µM	C=C1C(=O)O[C@@H]2C[C@]3(C)[C@@H](CC[C@@H](C)OC(=O)CC4CCC(=O)C=C4C)[C@@H]3C[C@H]12 (stereo not given in full)	Non-Toxic	Dose-Dependent Effect	Dose-Dependent Effect
9.35 µM	C=C1C(=O)O[C@@H]2C[C@]3(C)C(CC[C@@H](C)OC(=O)CCCCCCCC(=O)O)[C@@H]3C[C@H]12 (stereo not given in full)	Non-Toxic		
11.6 µM	C=C1C(=O)O[C@@H]2C[C@]3(C)[C@@H](CC[C@@H](C)OC(=O)CCCC[C@@H](O)/C=C/[C@@H](O)[C@H](O)CCCCCCCC)[C@@H]3C[C@H]12	Non-Toxic		
8.67 µM	C=C1C(=O)O[C@@H]2C[C@]3(C)[C@@H](CC[C@@H](C)OC(=O)CCCCCCC[C@@H]4OC(=O)C[C@H]4O)[C@@H]3C[C@H]12	Non-Toxic	Dose-Dependent Effect	Dose-Dependent Effect
9.75 µM	C=C1C(=O)O[C@@H]2C[C@]3(C)C(CC[C@@H](C)OC(=O)CCCCCCCCO)[C@@H]3C[C@H]12 (stereo not given in full)	Non-Toxic		
11.8 µM	C=C1C(=O)O[C@@H]2C[C@]3(C)[C@@H](CC[C@@H](C)OC(=O)CCCC[C@H](O)/C=C/[C@@H](O)[C@H](O)CCCCCCCC)[C@@H]3C[C@H]12	Non-Toxic		
> 20 µM	C=C1C(=O)O[C@@H]2C[C@]3(C)[C@@H](CC[C@@H](C)OC(=O)CCCCCCC/C=C/C/C=C/CCCCC)[C@@H]3C[C@H]12	Non-Toxic		
> 20 µM	C=C1C(=O)O[C@@H]2C[C@]3(C)[C@@H](CC[C@@H](C)OC(=O)CCCCCCCCCCCCCCC)[C@@H]3C[C@H]12	Non-Toxic		
15.1 µM	C=C1C(=O)O[C@@H]2C[C@]3(C)[C@@H](CC[C@@H](C)OC(=O)CCCCCCC[C@H]4OC(=O)C[C@H]4O)[C@@H]3C[C@H]12	Non-Toxic		
5.64 µM	C=C1C(=O)O[C@@H]2C[C@]3(C)[C@@H](CC[C@@H](C)OC(C)=O)[C@@H]3C[C@H]12	Non-Toxic	Dose-Dependent Effect	Dose-Dependent Effect
